Laboratory results from ChEMBL document CHEMBL3600328, “Bayesian models trained with HTS data for predicting β-haematin inhibition and in vitro antimalarial activity” (Bioorg Med Chem, 2015).

How the values were obtained:
Plasmodium falciparum = experiment: Antimalarial activity against CQ-sensitive Plasmodium falciparum NF54 assessed as inhibition of parasite growth; format: functional, organism-based
[1] = Inhibition of beta-hematin formation; format: physicochemical
In short: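 NP-40 detergent-mediated β-haematin formation assay, run per an earlier-published protocol.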

What does the source list for `C=C[C@H]1CN2CC[C@@H]1C[C@@H]2Cc1ccnc2ccccc12`?
IC50 (Plasmodium falciparum): 0.082 µM; IC50 [1]: 66 µM

With `Cc1ccc(C(=O)C2=C(O)C(=O)N(Cc3cccnc3)[C@H]2c2ccc(Cl)c(Cl)c2)o1` as the compound, how does the IC50 (Plasmodium falciparum) read?
Its IC50 is greater than 10 µM.

And the IC50 [1]?
Its IC50 is 88 µM.

What does the source list for `O=C(O)c1cc(-c2ccc(-c3ccccc3)cc2)nc2ccccc12`?
IC50 (Plasmodium falciparum): > 10 µM; IC50 [1]: 46 µM

With `COc1cc(-c2nc3cc([N+](=O)[O-])ccc3[nH]2)ccc1O` as the compound, how does the IC50 (Plasmodium falciparum) read?
The IC50 was greater than 10 µM.

What about the IC50 [1] of the same compound?
Its IC50 is 22 µM.

With `CN(C)CCNc1cc(-c2ccc3ccccc3c2)nc2ccccc12` as the compound, how does the IC50 (Plasmodium falciparum) read?
Its IC50 is 0.079 µM.

What about the IC50 [1] of the same compound?
The IC50 was 26 µM.

Which results are given for `Nc1cc(O)c2ccccc2n1`?
IC50 (Plasmodium falciparum): > 10 µM; IC50 [1]: 85 µM
